Consider four compounds from ChEMBL document CHEMBL1151949, “Alkaloids from the roots of Stemona aphylla” (2009).

≈ marks a conversion by molar mass, not a printed value.

Type in all cases: functional
In one assay the test system is Candida albicans. Nature of the assay: Antimicrobial activity against Candida albicans ATCC 90028 after 24 hrs by broth dilution technique. Particulars: ATCC 90028, 24 h. The method, boiled down:
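Broth dilution in trypticase soy broth, series from 500 to 1.95 µg/mL. Incubation at 37 °C for 24 h. MIC taken as lowest concentration with no visible growth. Amphotericin B served as antifungal positive control.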
Background: In broth dilution the organism is exposed to a series of concentrations in liquid medium.

A further assay concerns Escherichia coli. Briefly: Antimicrobial activity against Escherichia coli ATCC 25922 after 24 hrs by broth dilution technique. The method, boiled down: (§1)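 Serial dilutions in trypticase soy broth spanning 500 to 1.95 µg/mL, tested by broth dilution; tubes incubated 37 °C for 24 h. MIC taken as lowest concentration tube with no visible organism growth. Gentamycin served as antibacterial positive control.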

For the next assay, the system named is Staphylococcus aureus. Briefly: Antimicrobial activity against Staphylococcus aureus ATCC 25923 after 24 hrs by broth dilution technique. The method, boiled down:
as §1

The next assay relates to Plutella xylostella. Nature of the assay: Insecticidal activity against Plutella xylostella treated as topical application.
The test system of a further assay is Pseudomonas aeruginosa. Nature of the assay: Antimicrobial activity against Pseudomonas aeruginosa ATCC 27853 after 24 hrs by broth dilution technique. In outline: as §1

With `C[C@@H]1[C@H](O)[C@@H](C)/C=C/C=C/C=C/C=C/C=C/C=C/C=C/[C@H](O[C@@H]2O[C@H](C)[C@@H](O)[C@H](N)[C@@H]2O)C[C@@H]2O[C@](O)(C[C@@H](O)C[C@@H](O)[C@H](O)CC[C@@H](O)C[C@@H](O)CC(=O)O[C@H]1C)C[C@H](O)[C@H]2C(=O)O` [AMPHOTERICIN B], in the assay with Candida albicans, the MFC – broadly, the smallest concentration meeting the test's criterion for killing the fungus – amounted to 0.7 µg/mL (≈ 0.758 µM).
`C[C@@H]1C[C@H](C[C@@H](C)[C@H]2CCCCN3CCC[C@@H]23)OC1=O` [STEMAPHYLLINE]: the MBC (as a rule, the smallest concentration meeting the test's criterion for killing) in the assay on Escherichia coli (ATCC 25922, 24 h) turned out to be 125 µg/mL (≈ 447 µM); in the assay on Staphylococcus aureus (ATCC 25923, 24 h), 250 µg/mL (≈ 895 µM); in the assay on Pseudomonas aeruginosa (ATCC 27853, 24 h) it was 125 µg/mL (≈ 447 µM). Besides, the MIC (in general, the lowest concentration that inhibits growth of the organism) against Escherichia coli (ATCC 25922, 24 h) came out at 62.5 µg/mL (≈ 224 µM); with Candida albicans, 125 µg/mL (≈ 447 µM); in the assay on Staphylococcus aureus (ATCC 25923, 24 h), 125 µg/mL (≈ 447 µM); in the assay with Pseudomonas aeruginosa (ATCC 27853, 24 h), 62.5 µg/mL (≈ 224 µM). Further, the MFC against Candida albicans worked out at 125 µg/mL (≈ 447 µM). In the assay with Plutella xylostella, the LC50 (in general, the concentration lethal to half of the exposed cells or organisms) is 1820 µg/mL (≈ 6530 µM).
With `CNC(=O)ON=C(C)SC` [METHOMYL], the 50% lethal concentration (LC50) in the assay on Plutella xylostella worked out at 1840 µg/mL (≈ 11300 µM).
Turning to GENTAMICIN, the figures for the MBC in the assay on Escherichia coli, with Staphylococcus aureus and in the assay with Pseudomonas aeruginosa were 5.62 µg/mL, 22.5 µg/mL and 1.46 µg/mL, respectively. Besides, the minimum inhibitory concentration (MIC) in the assay with Escherichia coli stood at 5.62 µg/mL; in the assay on Staphylococcus aureus it was 5.62 µg/mL; against Pseudomonas aeruginosa it was 0.35 µg/mL.
